{"source": "paper PMC2582604", "about": "(Nucleic Acids Research, 2008)", "key": {"HeLa pLuc705 cells [1]": {"system": "HeLa pLuc705 cells", "experiment": "Energy dependence of uptake", "assay_type": "cell-based", "settings": "1 µM conjugate, 30 min pre-incubation, 1 h incubation, luciferase read-out", "summary_of_the_method": "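Cells pre-incubated 30 min in OptiMEM at either 37°C or 4°C. Conjugate was then added at 1 μM final and incubation continued 1 h. Read-out was luciferase in lysates, normalised to BCA protein, as in the splicing redirection assay.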"}, "Serum stability assay": {"experiment": "Serum stability assay", "assay_type": "in vitro ADME, mouse", "settings": "37°C", "summary_of_the_method": "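Conjugate (20 μM) incubated at 37°C in PBS with 20% mouse serum (from clotted blood of female Balb/c mice, cleared by 3 × 30 min centrifugation at 4°C). Aliquots at 0, 15, 30, 60 and 120 min were quenched in 10% dichloroacetic acid in H2O/CH3CN (50/50) and held at –20°C. Supernatant after protein pelleting was analysed by MALDI-TOF MS; cleavage sites were assigned from fragment masses, semi-quantitatively.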"}, "HeLa pLuc705 cells [2]": {"system": "HeLa pLuc705 cells", "experiment": "HeLa pLuc705 splicing redirection, luciferase upregulation", "assay_type": "cell-based", "summary_of_the_method": "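HeLa pLuc705 cells were seeded at 1.75 × 10^5/well and grown overnight. Test compound was added for 4 h in OptiMEM without transfection agent, then diluted with DMEM/10% FBS for a further 20 h. Cells were washed in ice-cold PBS and lysed. Luminescence was normalised to BCA protein (550 nm) and expressed as RLU/µg protein or fold over background. Triplicates averaged.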"}, "HeLa pLuc705 cells [3]": {"system": "HeLa pLuc705 cells", "experiment": "Endocytosis inhibitor study, luciferase read-out", "assay_type": "cell-based", "settings": "1 μM conjugate", "summary_of_the_method": "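HeLa pLuc705 cells pre-incubated 30 min in OptiMEM at 37°C with inhibitor: chlorpromazine 30 μM or K+ depletion (clathrin), nystatin 50 μM or filipin-III 5 μg ml–1 (caveolae), methyl-β-cyclodextrin 2.5 mM or EIPA 1 mM (macropinocytosis). Inhibitor levels and timings were set to spare protein synthesis. Conjugate then added to 1 μM final for 30 min. Luciferase read as in the splicing assay.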"}, "[4]": {"system": "aberrant β-globin intron 705 site in HeLa pLuc705 cells", "experiment": "HeLa pLuc705 splicing redirection, RT-PCR analysis", "assay_type": "cell-based", "settings": "RT-PCR assay", "summary_of_the_method": "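HeLa pLuc705 cells were treated with increasing conjugate concentrations as in the luciferase assay (4 h OptiMEM, then 20 h with added serum medium). Total RNA was extracted from the leftover lysate after luciferase and protein measurement. RT-PCR products were separated on 2% agarose and gels scanned to quantify aberrant versus correctly spliced RNA. EC50 of splicing redirection was taken from the dose series.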"}, "[5]": {"system": "dystrophin pre-mRNA exon 23 in mdx myoblasts", "experiment": "Exon skipping after electroporation into mdx myoblasts", "assay_type": "cell-based, mouse", "settings": "0.5 nmol electroporated into mdx myoblasts, 24 h, nested RT-PCR", "summary_of_the_method": "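H2K mdx myoblasts (undifferentiated) were grown 2 days at 33°C, 10% CO2, in 20% FBS/DMEM with interferon γ, then trypsinised. 1.5 × 10^6 cells/100 µl Nucleofector Solution V were pulsed with 0.5 nmol PNA, conjugate or sense control PNA (program T-020). Cells rested 10 min at room temperature in OptiMEM, then cultured 24 h on gelatin at 33°C. Total RNA underwent one-step RT-PCR then nested PCR; 2% agarose gel.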"}}}
{"substance": "(R-Ahx-R)3IHILFQNdRRMKWHKBC [Pip2b–PNA705]", "values": [{"measurement": "uptake mechanism from splicing redirection activity at 37°C and 4°C", "setting": "HeLa pLuc705 cells [1]", "value": "energy-dependent uptake mechanism"}, {"measurement": "stability to serum proteolysis", "setting": "Serum stability assay; 20 μM conjugate, PBS with 20% mouse serum, 1 h, MALDI-TOF MS", "value": "predominantly stable for 1 h"}, {"measurement": "activity compared to RXR4–PNA705", "setting": "HeLa pLuc705 cells [2]; HeLa pLuc705, absence of transfection or permeabilization agent", "value": "3- to 4 fold"}, {"measurement": "effect of EIPA on luciferase expression", "setting": "HeLa pLuc705 cells [3]; EIPA 1 mM (macropinocytosis)", "value": "no effect"}, {"measurement": "inhibitory effect of fillipin-III on luciferase expression", "setting": "HeLa pLuc705 cells [3]; fillipin-III 5 μg ml–1 (caveolae)", "value": 36, "unit": "%"}, {"measurement": "effect of methyl-β-cyclodextrin on luciferase expression", "setting": "HeLa pLuc705 cells [3]; methyl-β-cyclodextrin 2.5 mM (macropinocytosis)", "value": "increased luciferase expression"}, {"measurement": "inhibitory effect of nystatin on luciferase expression", "setting": "HeLa pLuc705 cells [3]; nystatin 50 μM (caveolae)", "value": 12, "unit": "%"}]}
{"substance": "(R-Ahx-R)3IdKILFQNdRRMKWHKBC [Pip2a–PNA705]", "values": [{"measurement": "uptake mechanism from splicing redirection activity at 37°C and 4°C", "setting": "HeLa pLuc705 cells [1]", "value": "energy-dependent uptake mechanism"}]}
{"substance": "(RXR)3-IKILFQN-R|RMKWKKC [Pip1–PNA705]", "values": [{"measurement": "uptake mechanism from splicing redirection activity at 37°C and 4°C", "setting": "HeLa pLuc705 cells [1]", "value": "energy-dependent uptake mechanism"}, {"measurement": "time to full cleavage in 20% mouse serum", "setting": "Serum stability assay; 20 μM conjugate, PBS with 20% mouse serum, MALDI-TOF MS", "value": "≤ 1", "unit": "h"}, {"measurement": "major serum proteolytic cleavage site", "setting": "Serum stability assay; 20% mouse serum, fragment masses by MALDI-TOF MS", "value": "between amino acids R17 and R18"}, {"measurement": "EC50 improvement relative to R6Pen–PNA", "setting": "[4]", "value": "about 2 fold"}, {"measurement": "fold increase in luminescence compared to R6Pen–PNA705", "setting": "HeLa pLuc705 cells [2]; at similar concentrations, HeLa pLuc705 luciferase assay", "value": "two to three times"}]}
{"substance": "sense control PNA: sense 20-mer PNA control sequence AGGTAAGCCGAGGTTTGGCC (all peptide nucleic acid (PNA))", "values": [{"measurement": "exon skipping after electroporation", "setting": "[5]", "value": "no exon skipping"}]}
